Test results taken from ChEMBL document CHEMBL1132700, “Design, synthesis, structure-activity relationships, and biological characterization of novel arylalkoxyphenylalkylamine sigma ligands as potential antipsychotic drugs” (J Med Chem, 1999).

What follows are molecules tested against D(2) dopamine receptor (Rattus norvegicus, UniProt P61169) (assay: Inhibitory concentration against radioligand [3H](-)-sulpiride binding to Dopamine receptor D2 in rat).
Outline: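 Striatal membranes from male Wistar rats (200–250 g), homogenized in 50 mM Tris/HCl pH 7.7, washed by repeated 50000g spins. Filtration on PEI-soaked glass-fiber filters, then scintillation counting. IC50 by nonlinear curve fitting, duplicate determinations.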

D(2) dopamine receptor, sequence (P61169 whole entry): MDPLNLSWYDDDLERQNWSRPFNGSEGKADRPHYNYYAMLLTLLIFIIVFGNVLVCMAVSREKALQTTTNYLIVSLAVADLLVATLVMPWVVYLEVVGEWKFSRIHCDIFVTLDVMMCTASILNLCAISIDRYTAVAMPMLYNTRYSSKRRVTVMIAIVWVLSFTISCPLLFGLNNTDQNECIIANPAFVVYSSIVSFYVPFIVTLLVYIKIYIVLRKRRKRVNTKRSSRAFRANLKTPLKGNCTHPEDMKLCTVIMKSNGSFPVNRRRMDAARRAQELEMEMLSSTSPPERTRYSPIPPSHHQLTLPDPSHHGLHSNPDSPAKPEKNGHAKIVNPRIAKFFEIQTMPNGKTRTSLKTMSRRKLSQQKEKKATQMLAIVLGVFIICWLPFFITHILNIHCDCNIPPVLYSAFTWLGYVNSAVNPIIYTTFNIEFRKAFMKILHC

SMILES | IC50 [µM]
COc1ccc(CCN2CCN(c3ccccn3)CC2)cc1OCCc1ccccc1 | 0.295
CCCN(CCC)CCc1cc(Br)ccc1OCCCc1ccccc1 | 0.685
CCCN(CCC)CCCc1cccc(OC)c1OCCc1ccccc1 | > 1
COc1cccc(CCN2CCN(c3ccccn3)CC2)c1OCCc1ccccc1 | 0.137
Clc1ccc(OCCc2ccccc2)c(CCCN2CCN(c3ccccn3)CC2)c1 | 0.093
CCCN(CCC)CCc1ccc(OCCc2ccccc2)c(O)c1 | > 1
CCCN(CCC)CCc1ccc(OC)c(OCCc2ccc(F)cc2)c1 | > 1
CCCN(CCC)CCc1cccc(OC)c1OCCCc1ccccc1 | > 1
CCCN(CCC)CCc1ccc(OCCc2ccccc2)c(OC)c1 | > 1
COc1ccc(CCN2CCN(c3ccccc3OC)CC2)cc1OCCc1ccccc1 | 0.011
CCCN(CCC)CCc1ccc(OC)c(OCCc2ccc(OC)cc2)c1 | > 1
CCCN(CCC)CCc1cc(Cl)ccc1OCc1ccccc1 | 0.337
COc1cccc(CCN2CCOCC2)c1OCCc1ccccc1 | > 1
CCCN(CCC)CCCCc1cc(Cl)ccc1OCCc1ccccc1 | > 1
CCCN(CCC)CCc1cc(Cl)ccc1OCCCc1ccccc1 | 0.876
Clc1ccc(OCCc2ccccc2)c(CCCN2CCN(c3ncccn3)CC2)c1 | 0.115
COc1cccc(CCN2CCCC2)c1OCCc1ccccc1 | > 1
CCCN(CCC)CCc1ccc(OC)c(OCCc2cccs2)c1 | > 1
CCCN(CCC)CCc1cc(Br)cc(Br)c1OCCc1ccccc1 | > 1
Clc1ccc(OCCc2ccccc2)c(CCN2CCN(c3ccccn3)CC2)c1 | 0.051
CCCN(CCC)CCc1ccc(OC)cc1OCCc1ccccc1 | > 1
COc1ccc(CCN2CCOCC2)cc1OCCc1ccccc1 | > 1
OC(CCCN1CCN(c2ncc(F)cn2)CC1)c1ccc(F)cc1 (configuration not stated) [BMY-14802] | > 1
CCCN(CCC)CCc1ccc(O)c(OCCc2ccccc2)c1 | > 1

Species on record: Mus musculus
Assay: Effective dose against (+)-SKF-10047-induced stereotyped behavior in mice was determined
Format: functional
Outline: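 Male ICR mice (25–30 g, 10 per group) acclimatized at least 1 h. Test drug given orally 30 min before (+)-SKF10,047 30 mg/kg ip. Stereotypy scored on a 0–5 scale from 10 min post-injection, every 5 min for 40 min. Vehicle plus three doses were tested. Total score expressed as percent of control, and ED25 derived.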

SMILES | ED25 [mg/kg]
OC(CCCN1CCN(c2ncc(F)cn2)CC1)c1ccc(F)cc1 (configuration not stated) [BMY-14802] | 7.6

These molecules were tested on Mus musculus (assay: Effect at an intraperitoneal dose of 10 mg/kg against methamphetamine-induced hyperlocomotion in mice).
Format: functional

SMILES | Control [%]
O=C(CCCN1CCC(O)(c2ccc(Cl)cc2)CC1)c1ccc(F)cc1 [HALOPERIDOL] | 7.3

These molecules were tested against Sigma non-opioid intracellular receptor 1 (Rattus norvegicus, UniProt Q9R0C9) (assay: Inhibitory concentration against radioligand [3H]3-PPP binding to Sigma opioid receptor type 1 in rat brain membrane).
Format: cell membranes
Outline: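 Rat whole-brain membranes from male Wistar rats (200–250 g), homogenized in 50 mM Tris/HCl pH 7.7, washed by repeated 50000g spins. Incubated with 2 nM [3H]-(+)-3-PPP and at least five concentrations of unlabeled drug. Filtered on polyethylenimine-soaked glass-fiber filters and counted by scintillation. IC50 from nonlinear curve fitting of competition data, duplicate determinations.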

Sigma non-opioid intracellular receptor 1, sequence (Q9R0C9 whole entry): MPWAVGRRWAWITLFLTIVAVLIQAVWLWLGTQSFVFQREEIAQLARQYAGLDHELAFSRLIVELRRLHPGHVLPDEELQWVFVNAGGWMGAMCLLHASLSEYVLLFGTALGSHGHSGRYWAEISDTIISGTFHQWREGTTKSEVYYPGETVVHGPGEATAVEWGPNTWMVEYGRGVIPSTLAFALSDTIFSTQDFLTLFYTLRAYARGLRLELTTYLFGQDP

SMILES | IC50 [µM]
COc1ccc(CCN2CCN(c3ccccn3)CC2)cc1OCCc1ccccc1 | 0.112
CCCN(CCC)CCc1cc(Br)ccc1OCCCc1ccccc1 | 0.044
CCCN(CCC)CCCc1cccc(OC)c1OCCc1ccccc1 | 0.013
COc1cccc(CCN2CCN(c3ccccn3)CC2)c1OCCc1ccccc1 | > 1
Clc1ccc(OCCc2ccccc2)c(CCCN2CCN(c3ccccn3)CC2)c1 | 0.118
CCCN(CCC)CCc1ccc(OCCc2ccccc2)c(O)c1 | 0.025
CCCN(CCC)CCc1ccc(OC)c(OCCc2ccc(F)cc2)c1 | 0.001
CCCN(CCC)CCc1cccc(OC)c1OCCCc1ccccc1 | 0.0017
CCCN(CCC)CCc1ccc(OCCc2ccccc2)c(OC)c1 | 0.012
COc1ccc(CCN2CCN(c3ccccc3OC)CC2)cc1OCCc1ccccc1 | 0.025
CCCN(CCC)CCc1ccc(OC)c(OCCc2ccc(OC)cc2)c1 | 0.001
CCCN(CCC)CCc1cc(Cl)ccc1OCc1ccccc1 | 0.118
COc1cccc(CCN2CCOCC2)c1OCCc1ccccc1 | 0.373
CCCN(CCC)CCCCc1cc(Cl)ccc1OCCc1ccccc1 | 0.026
CCCN(CCC)CCc1cc(Cl)ccc1OCCCc1ccccc1 | 0.056
Clc1ccc(OCCc2ccccc2)c(CCCN2CCN(c3ncccn3)CC2)c1 | 0.169
CCCN(CCC)CCc1cc(Br)cc(Br)c1OCCc1ccccc1 | 0.774
Clc1ccc(OCCc2ccccc2)c(CCN2CCN(c3ccccn3)CC2)c1 | > 1
CN1CCc2cccc3c2[C@H]1Cc1ccc(O)c(O)c1-3 [APOMORPHINE] | > 1
COc1ccc(CCN2CCOCC2)cc1OCCc1ccccc1 | > 1
CCCN(CCC)CCc1ccc(OC)c(OCCc2ccc(OC)c(OC)c2)c1 | 0.067
